Data: ChEMBL document CHEMBL1130095, “Synthesis of analogs of 2-methoxyestradiol with enhanced inhibitory effects on tubulin polymerization and cancer cell growth” (J Med Chem, 1997)

Key:
OVCAR-3 = experiment: In vitro cytotoxicity value corresponding to 50% growth inhibition against OVCAR-3 (ovarian) cell line.; format: functional; conditions: Homo sapiens
UACC-62 = experiment: In vitro cytotoxicity value corresponding to 50% growth inhibition against UACC-62(melanoma) cell line.; format: functional; conditions: Homo sapiens
SF-539 = experiment: The In vitro cytotoxicity corresponding to 50% growth inhibition against […] (central nervous system) cell line.; format: functional; conditions: Homo sapiens
SN12C = experiment: In vitro cytotoxicity value corresponding to 50% growth inhibition against SN12C (renal) cell line.; format: functional; conditions: Homo sapiens
DU-145 = experiment: The In vitro cytotoxicity value corresponding to 50% growth inhibition against DU-145 (prostate) cell line.; format: functional; conditions: Homo sapiens
Tubulin [1] = biological target: T1, Tubulin (Bos taurus, UniProt Q6B856+Q862L2+Q862F3); experiment: Evaluated for inhibition of tubulin polymerization.; format: functional
Outline: (§1)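 Electrophoretically homogeneous bovine brain tubulin at 1.2 mg/mL (12 µM), preincubated at 26 °C with varying compound concentrations, then chilled on ice before GTP was added. Assembly was followed at 26 °C by turbidity at 350 nm, and the extent was read at 20 min. IC50 was derived graphically from at least two independent assays.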

[2] = tested on: Panel (Carcinoma cell lines); experiment: Mean graph midpoint for growth inhibition of all human cancer cell lines; format: functional
HCT-116 [3] = experiment: The In vitro cytotoxicity value is the concentration of the compound corresponding to 50% growth inhibition againstHCT-116 (colon) cell line.; format: functional; conditions: Homo sapiens
MDA-MB-435 = experiment: In vitro cytotoxicity value corresponding to 50% growth inhibition against MDA-MB-435 (breast) cell line.; format: functional; conditions: Homo sapiens
HCT-116 [4] = experiment: In vitro cytotoxicity value corresponding to 50% growth inhibition against HCT116 (colon) cell line.; format: functional; conditions: Homo sapiens
HOP-62 [5] = experiment: In vitro cytotoxicity value corresponding to 50% growth inhibition against HOP-62(non small cell lung) cell line.; format: functional; conditions: Homo sapiens
HOP-62 [6] = experiment: The In vitro cytotoxicity value is the concentration corresponding to 50% growth inhibition against HOP-62 (non small cell lung) cell line.; format: functional; conditions: Homo sapiens
[7] = biological target: Tubulin beta chain (Bos taurus) (UniProt Q6B856); experiment: Evaluated for % inhibition of colchicine binding to tubulin.; set-up: concentration or dose not given beside the values; conditions: concentration not given here
Chain of Tubulin beta chain (Bos taurus) (Q6B856 whole entry): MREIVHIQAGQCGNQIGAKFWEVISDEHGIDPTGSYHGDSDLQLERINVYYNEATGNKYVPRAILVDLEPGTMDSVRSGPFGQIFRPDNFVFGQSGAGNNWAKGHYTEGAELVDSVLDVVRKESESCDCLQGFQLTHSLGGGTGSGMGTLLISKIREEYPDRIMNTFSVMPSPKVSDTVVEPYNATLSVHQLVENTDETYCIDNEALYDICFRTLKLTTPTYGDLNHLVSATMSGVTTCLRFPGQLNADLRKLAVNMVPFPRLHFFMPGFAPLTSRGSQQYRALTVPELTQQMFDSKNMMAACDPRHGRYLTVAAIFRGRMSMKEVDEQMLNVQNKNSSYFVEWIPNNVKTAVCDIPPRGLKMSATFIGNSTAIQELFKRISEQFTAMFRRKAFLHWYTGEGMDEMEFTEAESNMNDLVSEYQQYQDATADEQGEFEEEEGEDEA
Outline: (§2)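 Mixtures held 1.0 µM bovine brain tubulin (0.1 mg/mL), 5.0 µM [³H]colchicine and 50 µM inhibitor, incubated 10 min at 37 °C. Bound-colchicine inhibition is given as percent, from triplicate samples in each experiment.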

[8] = biological target: Estrogen receptor (Rattus norvegicus) (UniProt P06211+Q62986); experiment: Relative binding affinity for estrogen receptor using a tritium labeled estrogen as the tracer and immature rat uterine cytosol; format: protein assay; conditions: Uterus
Outline: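 Competitive radiometric binding with a tritiated estrogen tracer and immature rat uterine cytosol as receptor source, incubated at 0 °C for 18 or 20 h. […] Coefficient of variation between replicate experiments is typically below 30%.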

Tubulin (Bos taurus) = Tubulin (Bos taurus) (UniProt Q6B856+Q862L2+Q862F3); experiment: The compound was evaluated for inhibition of colchicine binding to tubulin.; format: protein assay; conditions: concentration not given here; outline: as §2
Tubulin [9] = biological target: T1, Tubulin; experiment: The compound was evaluated for inhibition of tubulin polymerization, which is purified from bovine brain; format: functional; outline: as §1

Row | SMILES | GI50 (OVCAR-3) [µM] | GI50 (UACC-62) [µM] | GI50 (SF-539) [µM] | GI50 (SN12C) [µM] | GI50 (DU-145) [µM] | IC50 (Tubulin [1]) [µM] | GI50 [2] [µM] | GI50 (HCT-116 [3]) [µM] | GI50 (MDA-MB-435) [µM] | GI50 (HCT-116 [4]) [µM] | GI50 (HOP-62 [5]) [µM] | GI50 (HOP-62 [6]) [µM] | inhibition [7] [%] | relative binding affinity (RBA) [8] | inhibition (Tubulin (Bos taurus)) [%] | IC50 (Tubulin [9]) [µM]
1 | C[C@]12CC[C@@H]3c4cc(Br)c(O)c(Br)c4CC[C@H]3[C@@H]1CC[C@@H]2O | 17 | 17 | 21 | 28 | 40 | > 40 | 25 | 20 | 27 |  |  |  |  |  |  | 
2 | CCOc1cc2c(cc1O)CC[C@@H]1[C@@H]2CC[C@]2(C)[C@@H](N)CC[C@@H]12.Cl | 1.3 | 3.6 | 4 | 5.2 | 1.9 | > 40 | 3.3 |  | 1.7 | 3.2 | 11 |  |  |  |  | 
3 | Cc1cc2cc3c(cc2o1)CC[C@@H]1[C@@H]3CC[C@]2(C)[C@@H](O)CC[C@@H]12 | 18 | 16 | 14 | 16 | 17 | > 40 | 14 |  | 23 | 0.51 |  | 19 |  |  |  | 
4 | CCOc1cc2c(cc1O)CC[C@@H]1[C@@H]2CC[C@]2(C)[C@@H](OS(=O)O[C@H]3CC[C@H]4[C@@H]5CCc6cc(O)c(OCC)cc6[C@H]5CC[C@]34C)CC[C@@H]12 | 0.27 | 1.3 | 0.57 | 2.6 | 1.1 | 5.9 | 1.1 |  | 0.22 | 0.49 | 0.83 |  | 24 |  |  | 
5 | CCOc1cc2c(cc1O)C=CC1C2CC[C@@]2(C)C1CC[C@@H]2O (stereo not given in full) | 1.9 | 4.8 | 2 | 4.6 | 2.1 | 4.4 | 3.8 |  | 0.34 | 1.1 | 3.9 |  | 8.6 |  |  | 
6 | CCOc1cc2c(cc1O)C(N)C[C@@H]1[C@@H]2CC[C@]2(C)[C@@H](O)CC[C@@H]12 (stereo not given in full) | 45 | 19 |  | 59 | > 100 | > 40 | 40 |  | 16 | 40 | 26 |  |  |  |  | 
7 | CCOc1cc2c(cc1O)/C(=N\OC)C[C@@H]1[C@@H]2CC[C@]2(C)[C@@H](O)CC[C@@H]12 | 0.026 | 0.052 |  | 0.39 | 0.33 |  | 0.27 |  | 0.029 | 0.049 | 0.11 |  |  | < 0.001 | 34 | 1.4
8 | C[C@]12CC[C@@H]3c4cc(OCC(F)(F)F)c(O)cc4/C(=N\O)C[C@H]3[C@@H]1CC[C@@H]2O | 0.016 | 0.015 | 0.021 | 0.045 | 0.049 |  | 0.066 |  | 0.01 | 0.031 | 0.017 |  |  | 0.007 | 28 | 2.3
9 | C[C@]12CC[C@@H]3c4cc(OCC(F)(F)F)c(O)cc4CC[C@H]3[C@@H]1CC[C@@H]2O | 0.46 | 2.3 | 1.4 | 4.5 | 7 | 1.5 | 2.6 |  | 0.28 | 3.2 | 12 |  | 11 |  |  | 
10 | CC#Cc1cc2c(cc1O)CC[C@@H]1[C@@H]2CC[C@]2(C)[C@@H](O)CC[C@@H]12 | 0.34 | 0.5 | 0.95 | 6.9 | 3.6 | 4.8 | 1.7 |  | 0.13 | 0.48 | 1.7 |  | 11 |  |  | 
